The source made the active and inactive calls. No cut-off for these calls is given here.
Key:
HEK293 [1] = test: (§1) Sequestering activity against saccharomyces cerevisiae lipoteichoic acid assessed as inhibition of TLR2-mediated NF-kappaB induction in HEK293 cells stably transfected TLR2/MD2/CD14/alkaline phosphatase by reporter gene assay; assay type: cell-based; conditions: Staphylococcus aureus, in the assay text read “Staphylococcus aureus” for “Saccharomyces cerevisiae”
Outline: (§2)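 HEK-Blue-2 reporter cells (TLR2, MD2, CD14, NF-κB/AP-1-driven secreted alkaline phosphatase) were grown to confluence, then stimulated with LTA purified from S. aureus (n-butanol extraction, delipidated, enzymatically deproteinated) plus graded compound concentrations. sAP was read with a chromogen at 620 nm. Dilutions were run in quadruplicate and experiments repeated three times.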

Staphylococcus aureus = test: Antimicrobial activity against Staphylococcus aureus ATCC 13709 at 37 degC by broth microdilution method; assay type: functional, organism-based
Outline: (§3)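 Broth microdilution in non-cation-supplemented Mueller-Hinton broth. Mid-log cultures were adjusted to OD600 0.5, diluted 10-fold and added to equal volumes of 2-fold serially diluted compound. Plates were incubated overnight at 37°C and read at 600 nm. MIC was the lowest concentration giving complete growth inhibition. Triplicate points from a representative experiment.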

[2] = as §1; assay type: cell-based; conditions: Staphylococcus aureus, in the assay text read “Staphylococcus aureus” for “saccharomyces cerevisiae”; outline: as §2
HEK293 [3] = test: Neutralizing activity against saccharomyces cerevisiae lipoteichoic acid assessed as inhibition of TLR2-mediated NF-kappaB induction in HEK293 cells stably transfected TLR2/MD2/CD14/alkaline phosphatase by reporter gene assay; assay type: cell-based; conditions: Staphylococcus aureus, in the assay text read “Staphylococcus aureus” for “Saccharomyces cerevisiae”; outline: as §2
[4] = Aqueous solubility of the compound; assay type: physicochemical; conditions: buffer
HEK293 [5] = test: Neutralizing activity lipopolysaccharide assessed as inhibition of TLR4-mediated NF-kappaB translocation in HEK293 cells stably transfected TLR4/MD2/CD14/alkaline phosphatase by reporter gene assay; assay type: cell-based
Outline: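 HEK-Blue-4 cells (TLR4, MD2, CD14, NF-κB/AP-1-inducible secreted alkaline phosphatase) were grown to confluence and stimulated with E. coli O111:B4 LPS plus graded compound concentrations. Alkaline phosphatase was read with a chromogen at 620 nm. Each dilution was run in quadruplicate and experiments repeated three times.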

HEK293 [6] = test: Sequestering activity against lipoteichoic acid assessed as inhibition of TLR2-mediated NF-kappaB induction in HEK293 cells stably transfected TLR2/MD2/CD14/alkaline phosphatase by reporter gene assay
HEK293 [7] = test: Sequestration activity Saccharomyces cerevisiae lipoteichoic acid assessed as inhibition of TLR2-mediated NF-kappaB translocation in HEK293 cells stably transfected TLR2/MD2/CD14/alkaline phosphatase by reporter gene assay; assay type: cell-based; conditions: Staphylococcus aureus, in the assay text read “Staphylococcus aureus” for “Saccharomyces cerevisiae”; outline: as §2
Escherichia coli = test: Antimicrobial activity against Escherichia coli ATCC 9637 at 37 degC by broth microdilution method; assay type: functional, organism-based; outline: as §3

Row | EC50 [2] | solubility [4] | Compound | Activity (HEK293 [1]) | Activity (Staphylococcus aureus) | inhibition (HEK293 [3]) | inhibition (HEK293 [5]) | inhibition (HEK293 [6]) | inhibition (HEK293 [7]) | Activity (Escherichia coli)
1 |  |  | POLYMYXIN B | Active |  |  |  |  |  | 
2 | 60 µM | Insoluble | CCCCCCCCCCCCCCCCCCS(=O)(=O)NCCCNCCCNCCCCCCNCCCNCCCNS(=O)(=O)CCCCCCCCCCCCCCCCCC.Cl |  | Active | inactive |  |  |  | 
3 |  |  | CCCCCCCCCCS(=O)(=O)NCCCNCCCNCCCCNCCCN |  |  |  | Active | Active | Active | 
4 | 60 µM | Insoluble | CCCCCCCCCCCCCCCCS(=O)(=O)NCCCNCCCNCCCCCCNCCCNCCCNS(=O)(=O)CCCCCCCCCCCCCCCC.Cl |  | Active | inactive |  |  |  | 
5 |  |  | CCCCCCCCCCCCS(=O)(=O)NCCCNCCCNCCCCNCCCN |  |  |  | Active | Active | Active | Active
6 | 1 µM |  | CCCCCCCCCCCCCCCCS(=O)(=O)NCCCNCCCCNCCCN |  |  |  | Active | Active | Active | 
7 | 1 µM |  | CCCCCCCCCCCCCCCCS(=O)(=O)NCCCNCCCNCCCCNCCCN |  |  |  | Active | Active | Active | Active
8 | 60 µM | Insoluble | CCCCCCCCCCCCS(=O)(=O)NCCCNCCCNCCCCCCNCCCNCCCNS(=O)(=O)CCCCCCCCCCCC.Cl |  | Active | inactive |  |  |  | 
9 | 60 µM | Insoluble | CCCCCCCCS(=O)(=O)NCCCNCCCNCCCCCCNCCCNCCCNS(=O)(=O)CCCCCCCC.Cl |  | Active | inactive |  |  |  | inactive
10 |  |  | CCCCCCCCCCCCCCCCCCS(=O)(=O)NCCCNCCCNCCCCNCCCN |  |  |  | Active | Active | Active | 
11 | 60 µM | Insoluble | CCCCCCCCCCS(=O)(=O)NCCCNCCCNCCCCCCNCCCNCCCNS(=O)(=O)CCCCCCCCCC.Cl |  | Active | inactive |  |  |  | inactive
12 |  |  | CCCCCCCCCCCCS(=O)(=O)NCCCNCCCCNCCCN |  |  |  | Active | Active | Active | 
13 |  |  | CCCCCCCCS(=O)(=O)NCCCNCCCNCCCCNCCCN |  |  |  | Active | Active | Active | 
14 |  |  | CCCCCCCCCCCCCCCCCCS(=O)(=O)NCCCNCCCCNCCCN |  |  |  | Active | Active | Active | 
15 |  |  | CCCCCCCCCCS(=O)(=O)NCCCNCCCCNCCCN |  |  |  | Active | Active | Active | 
16 |  |  | CCCCCCCCS(=O)(=O)NCCCNCCCCNCCCN |  |  |  | Active | Active | Active | 

— ChEMBL document CHEMBL1629578, “Structure-activity relationships of antimicrobial and lipoteichoic acid-sequestering properties in polyamine sulfonamides” (Antimicrob Agents Chemother, 2009)
